Experimental data reported in paper PMC3472128 (Structure (London, England : 1993), 2012).

System: HA-YAP
Assay: Immunoprecipitation of Smad7 with HA-YAP in HEK293T cells
Assay type: cell-based, human
Conditions: full-length Smad7 wild type or variants with HA-YAP
Outline: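 HEK293T cells were transfected with epitope-tagged constructs (HA-YAP with full-length Smad7 wild type or variants) and treated where indicated with TGF-β1 at 100 pM. Lysates were immunoprecipitated with anti-Flag antibody, then immunoblotted with antibodies against the tags.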

B1: S206A: Smad7 mutant S206A, flag epitope-tagged plasmid expressed in HEK293T (protein, UniProt O15105 1-426, looked up, variant S206A)
chain: MFRTKRSALVRRLWRSRAPGGEDEEEGAGGGGGGGELRGEGATDSRAHGAGGGGPGRAGCCLGKAVRGAKGHHHPHPPAAGAGAAGGAEADLKALTHSVLKKLKERQLELLLQAVESRGGTRTACLLLPGRLDCRLGPGAPAGAQPAQPPSSYSLPLLLCKVFRWPDLRHSSEVKRLCCCESYGKINPELVCCNPHHLSRLCELEAPPPPYSRYPMDFLKPTADCPDAVPSSAETGGTNYLAPGGLSDSQLLLEPGDRSHWCVVAYWEEKTRVGRLYCVQEPSLDIFYDLPQGNGFCLGQLNSDNKSQLVQKVRSKIGCGIQLTREVDGVWVYNRSSYPIFIKSATLDNPDSRTLLVHKVFPGFSIKAFDYEKAYSLQRPNDHEFMQQPWTGFTVQISFVKGWGQCYTRQFISSCPCWLEVIFNSR
modifications: full-length FLAG tag
  binding to HA-YAP in immunoprecipitation: binding is observed
